# Shown are actives, neighbours in structure and some others; about 1.7% of the full set was active somewhere.
# T cell modulator = T cell immune modulation candidate. 2C CD8+ T cell-vesicle binding, flow cytometry; hits give low values. response (vesicle binding), % at 7 µM. 330,000 tested, 0.068% active. AID 2052;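 active = response, share of CD8 T cells binding vesicles, and their 90th percentile fluorescence all below set limits, cut at about 80% in these data, passing the limit was not always enough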;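 also: values below 100% mean blocked vesicle binding to the CD8+ T cells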
#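 Read-out – percent CD8+ FL2 mean versus row control · System – murine 2C transgenic CD8+ T lymphocytes · Times – 1.5 h cell–vesicle binding at 37 °C, then 20 min icy labelling · Control set – naked vesicles low, QL9 vesicles with vehicle high · Detection – cytometric PE anti-B7-1 and Alexa647 anti-CD8 signals after 1% paraformaldehyde fixation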
# Pemphigus Ab inh = inhibitors of pemphigus antibody binding to human desmoglein-3. AID 588358. P32926. 310,000 tested, 0.48% active. binding (percent of control), % at 10 µM. DSG3-coupled beads, scFv-anti-DSG3-GFP binding, flow cytometry; hits give low values;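 active = binding more than 3 SD below its plate's average and above zero; inconclusive = below that plate limit but binding exactly zero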;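 also: hits lower antibody fragment binding to DSG3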
# Target sequence (P32926 whole entry, looked up, the tested form may be a part): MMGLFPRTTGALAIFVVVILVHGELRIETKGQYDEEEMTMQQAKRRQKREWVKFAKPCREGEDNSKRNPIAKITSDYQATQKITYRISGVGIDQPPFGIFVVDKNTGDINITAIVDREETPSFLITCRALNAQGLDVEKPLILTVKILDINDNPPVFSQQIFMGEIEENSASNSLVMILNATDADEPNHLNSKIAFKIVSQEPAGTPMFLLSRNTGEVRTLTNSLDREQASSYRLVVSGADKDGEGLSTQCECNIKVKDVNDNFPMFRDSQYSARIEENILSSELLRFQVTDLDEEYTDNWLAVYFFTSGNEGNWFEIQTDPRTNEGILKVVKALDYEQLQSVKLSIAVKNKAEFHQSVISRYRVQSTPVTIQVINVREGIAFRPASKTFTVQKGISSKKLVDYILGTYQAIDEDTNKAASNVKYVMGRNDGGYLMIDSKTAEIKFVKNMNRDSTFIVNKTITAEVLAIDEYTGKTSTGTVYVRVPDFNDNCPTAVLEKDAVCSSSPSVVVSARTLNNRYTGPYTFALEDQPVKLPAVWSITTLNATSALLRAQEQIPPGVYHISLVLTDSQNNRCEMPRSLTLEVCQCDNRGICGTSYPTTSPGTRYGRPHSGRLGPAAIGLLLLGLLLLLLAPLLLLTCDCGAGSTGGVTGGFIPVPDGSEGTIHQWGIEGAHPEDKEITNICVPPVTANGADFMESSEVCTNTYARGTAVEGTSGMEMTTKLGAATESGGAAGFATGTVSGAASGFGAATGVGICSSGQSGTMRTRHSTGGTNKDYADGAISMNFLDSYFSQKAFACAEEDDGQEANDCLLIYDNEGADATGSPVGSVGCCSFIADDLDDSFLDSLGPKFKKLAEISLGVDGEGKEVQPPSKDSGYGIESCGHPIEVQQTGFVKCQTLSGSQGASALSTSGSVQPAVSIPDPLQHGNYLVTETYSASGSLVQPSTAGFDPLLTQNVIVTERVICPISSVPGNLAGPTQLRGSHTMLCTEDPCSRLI
# Vif imaging = blocks HIV Vif function; AID 602346; 340,000 tested, 0.35% active; HEK293T cells, Vif self-association by quenched fluorescence, imaging, 24 h; inhibition, % at 7.49 µM; in the data active = inhibition above about 50%, passing the limit was not always enough; inconclusive = no clear call, values can overlap the other calls; inactive = below about 31%
# Myeloid diff 2 = compounds promoting myeloid differentiation | ER-HoxA9 myeloid progenitors, lysozyme-GFP differentiation, flow cytometry | calls only at 10 µM | 360,000 tested, 1% active;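 active = normalized GFP-positive differentiation at or above the plate's own cutoff, the solvent-only control mean plus 3 SD; inconclusive = no clear call, values can overlap the other calls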;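 also: cells exposed to compound for four days before flow analysis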
# An asterisk follows results filed as active; i = inactive; ? = inconclusive; . = no result given; + = active, no number.
SMILES,T cell modulator,Pemphigus Ab inh,Vif imaging,Myeloid diff 2
CCCN1C(=O)/C(=C\C=C2\N(CC)c3ccccc3C2(C)C)SC1=S,.,146,167*,+
O=c1[nH]c2cc3c(cc2cc1CN(CC1CCCO1)S(=O)(=O)c1ccc(Cl)cc1)OCCO3 (stereo unspecified),669,97,-3,i
O=C(CSC1=NS(=O)(=O)c2ccccc2N1)Nc1nccs1,116,107,-3,i
CCN1C[C@@H]2[C@@H]3C(=O)N(Cc4ccccc4)C(=O)[C@@H]3[C@](Cc3ccccc3)(C1=O)N2C(=O)c1ccc(C(F)(F)F)cc1,.,97,-2,+
Cc1ccc(S(=O)(=O)NC(=O)C2(C)CCN2C(=O)CC2CCCC2)nc1 (stereo unspecified),.,.,-4,i
Cc1cccc(C)c1NC(=O)COC(=O)C1Cc2ccccc2CN1C(=O)c1ccccc1 (stereo unspecified),378,122,3,i
COc1ccc(S(=O)(=O)N2CCOCC2)cc1NC(=O)c1ccc(SC)cc1OC,.,100,-13,i
Cn1cc(-c2cccc(Cl)c2)cc(C#N)c1=O,381,99,-1,i
CCN(CC)CCN(C(=O)C1=COCCO1)c1nc2ccc(C)cc2s1,242,155,16,+
Cc1ccccc1CNC(=O)c1ccc2sc([C@H]3C[C@H](O)[C@@H](CO)O3)nc2c1,.,.,-3,i
COc1ccc(N(CC(=O)Nc2ccccc2C)S(=O)(=O)c2ccccc2[N+](=O)[O-])c(OC)c1,555,24*,4,i
N#Cc1cccc(S(=O)(=O)NNC(=O)C23CC4CC(CC(C4)C2)C3)c1,58*,96,7,i
O=C(CSc1nnc(-c2ccccc2)n1C1CCCCC1)N1CCCC1,419,97,-1,i
CCCCc1ccc(-c2csc(/C(C#N)=C/c3ccc(C)o3)n2)cc1,283,.,.,i
CC(=O)[C@@]1(O)Cc2c(O)c3c(c(O)c2[C@H](O[C@H]2C[C@H](N)[C@H](O)[C@H](C)O2)C1)C(=O)c1ccccc1C3=O,.,.,66*,?
CC(C)(C)c1ccc(OCC(=O)Nc2ccc3c4c(cccc24)C(=O)NC3=O)cc1,.,93,i,+
CN1CCC(C)(C(=O)Nc2ccc3c(c2)OCCO3)C1 (stereo unspecified),.,.,14,i
Cc1occc1C(=O)N/N=C/C1=C(N2CCOCC2)C(=C/c2ccc(Cl)cc2Cl)/CC1,.,123,133*,i
CCOc1cc(/C=C2\CCC/C(=C\c3cc(Cl)c(O)c(OCC)c3)C2=O)cc(Cl)c1O,237,103,18,+
N#Cc1cc2ccccc2nc1SCC(=O)Nc1ccccc1N1CCOCC1,107,94,-9,i
CS(=O)(=O)c1sc2nc(-c3cccs3)cc(-c3ccccc3)c2c1N,144,94,-5,+
OC(c1ccc2ccccc2c1)c1ncc(-c2cccc3ccccc23)[nH]1 (stereo unspecified),.,.,-7,i
N#C/C(=C/c1cn(-c2ccccc2)nc1-c1cccc(OCc2ccccc2)c1)C(=O)NCCCn1ccnc1,206,106,8,i
CCOc1ccc(S(=O)(=O)n2cc(F)c(=O)[nH]c2=O)cc1,314,101,-2,+
COC(=O)C1=NNC(C(=O)c2ccco2)C1c1ccc(OC)cc1 (stereo unspecified),742,110,52*,i
SMILES,T cell modulator,Pemphigus Ab inh,Vif imaging,Myeloid diff 2
COC(=O)C1=CNC=C(C(=O)OC)C1c1ccccc1Cl,174,98,-5,i
Cc1ccc(NC(=S)NC2CCN(Cc3ccccc3)CC2)cc1C,170,99,9,+
CC1CC(C)(C)CC2(C1)NC(=O)N(CC(=O)Nc1cc(C(F)(F)F)ccc1N1CCCCC1)C2=O (stereo unspecified),.,102,10,i
Cc1cccc(NC(=O)[C@H](Cc2ccccc2)NC(=O)OCc2ccccc2)c1,147,-3.4*,-6,i
CCOC(=O)c1[nH]c2cc(OC)c(OC)cc2c1NC(=O)c1ccc2c(c1)OCO2,215,17*,2,i
Cc1cccnc1C(c1ccc(F)cc1)N(C)C(=O)C1CCN(CCOc2ccc(Cl)cc2Cl)CC1 (stereo unspecified),.,.,1,i
COc1ccc(-c2csc(NC(=O)c3cc(C)on3)c2C#N)cc1OC,236,79*,-9,i
O=C(NCc1ccccc1)C(=O)NCC1OCCN1C(=O)c1cccs1 (stereo unspecified),372,95,7,i
O=C(CCC1CCCCC1)NCCN1CCOCC1,189,116,7,.
COc1ccc(C2=NS(=O)(=O)N(C)C(C(=O)NC3CCCCC3)=C2)cc1,374,-19*,2,i
CCOc1cc(OCC)cc(C(=O)N2CCC[C@H]2C(=O)N2CCC[C@H]2C(=O)NCc2cccc(OC)c2)c1,.,.,.,i
Clc1ccc(-n2nnc(-c3cccnc3)n2)cc1Cl,626,103,1,+
COc1ccccc1CNC(=O)C1CCC(CNS(=O)(=O)c2cccs2)CC1 (stereo unspecified),188,103,55*,i
COc1ccc(CCn2c(NN)nc3c2c(=O)[nH]c(=O)n3C)cc1,i,79*,8,i
CCCC(=O)Nc1sc2c(c1C#N)CC(C)(C)NC2(C)C,279,90,-5,i
Cc1cc(C)c(C)c(S(=O)(=O)N2CCN(C(=O)c3cc(=O)[nH]c4ccccc34)CC2)c1C,378,94,5,+
Cc1sc2nc(CSCC(=O)Nc3ccccc3C#N)[nH]c(=O)c2c1C,357,72,3,+
CCOC(=O)c1c(C)[nH]c(-c2csc(N)n2)c1C,.,96,112*,i
COc1ccc(N2C(=O)C(=O)/C(=C(/O)c3ccc(C)cc3)C2c2cccnc2)cc1 (stereo unspecified),154,96,6,+
CCC/C=C/c1ccc(CN2C(CC(C)C)C(=O)N(Cc3cn(CCC4OCCO4)nn3)CCS2(=O)=O)cc1 (stereo unspecified),.,.,-2,i
Cc1ccc(-c2cc(C(=O)Nc3cccnc3)c3ccccc3n2)o1,236,81*,0,i
COc1ccc2c(c1)N(C)/C(=C1/SC(=NCc3ccccc3)N(c3ccccc3)C1=O)S2,163,89,170*,i
COc1cc(NC(=O)CSc2nnc3ccccn23)cc(OC)c1OC,.,105,10,i
CC(C)NS(=O)(=O)c1ccc(NC(=S)NC(=O)c2ccc(-c3ccccc3)cc2)cc1,390,99,.,i
CC1(C)CC(=O)C(C=Nc2ccc(N)cc2)=C(O)C1,299,95,-5,+
SMILES,T cell modulator,Pemphigus Ab inh,Vif imaging,Myeloid diff 2
CN(c1ccccc1)S(=O)(=O)c1ccc(NC(=O)CC(=O)c2ccccc2)cc1,.,.,-3,+
Cc1cc(N)ccc1-c1cc2ccccc2oc1=O,384,106,52*,i
CCOc1ccc(-c2cc(C(=O)N/N=C(\C)c3cccnc3)c3ccccc3n2)c(OCC)c1,523,96,4,i
CCc1nc2c(OCCOc3ccc(F)cc3)cccn2c1N(C)C(=O)C(C)C,.,.,-4,i
Cc1cccc(C)c1NC(=O)C(c1ccncc1)n1c(=O)c(-c2cc3ccccc3[nH]2)nc2ccccc21 (stereo unspecified),.,.,.,i
Cc1nnc(NC(=O)C2COc3ccccc3O2)s1 (stereo unspecified),303,101,-1,i
